# NPY-Y1 antag: blocks the human neuropeptide Y Y1 receptor. P25929. HEK293-CNG Y1 cells, membrane potential fluorescence; NPY at EC95, then isoproterenol. inhibition, % at 3.6 µM. 200,000 tested, 1% active. AID 1040;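 active means inhibition above the campaign mean inhibition of all tested compounds plus 3 SD, cut at about 20% in these data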;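 further: 0% = DMSO wells given NPY plus isoproterenol and 100% = isoproterenol alone without NPY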
# Target sequence (P25929 whole entry, looked up): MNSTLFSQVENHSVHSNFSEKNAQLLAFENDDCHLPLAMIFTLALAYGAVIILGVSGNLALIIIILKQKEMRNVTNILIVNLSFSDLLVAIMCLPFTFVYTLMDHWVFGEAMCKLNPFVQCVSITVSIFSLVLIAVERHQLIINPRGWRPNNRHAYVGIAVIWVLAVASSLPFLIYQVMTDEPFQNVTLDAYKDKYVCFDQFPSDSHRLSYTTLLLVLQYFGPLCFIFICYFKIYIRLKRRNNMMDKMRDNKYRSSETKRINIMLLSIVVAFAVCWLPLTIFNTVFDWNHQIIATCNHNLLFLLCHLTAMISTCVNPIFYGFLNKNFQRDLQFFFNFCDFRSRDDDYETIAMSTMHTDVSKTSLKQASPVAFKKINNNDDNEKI
#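 Material: HEK293 cells co-expressing NPY Y1 receptor and cyclic-nucleotide gated channel. Timing: compound incubation 1 h at room temperature, readout 45 min post-stimulation. Signal: fluorescence, membrane potential probe.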
# NPY-Y2 antag: NPY-Y2 (human) receptor antagonism | P49146 | NPY-Y2 expressing cells, antagonist mode | inhibition, % at 2.7 µM | 140,000 tested, 0.99% active; in the data active means inhibition above about 17%;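 further: 0% = vehicle with agonist challenge and 100% = reference antagonist with challenge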
# NPY-Y1 PAM-ag: potentiates or activates human NPY-Y1 receptor; activation, % at 3.6 µM; P25929; 220,000 tested, 0.37% active; NPY-Y1 expressing cells, potentiator/agonist activation; in the data active means activation above about 33%, passing the limit was not always enough;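 further: cells stimulated with NPY at EC10 then isoproterenol at EC100; 0% = low agonist plus stimulus and 100% = saturating agonist plus stimulus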
# NPY-Y2 PAM-ag: potentiators or agonists of human neuropeptide Y receptor Y2; P49146; cells expressing NPY-Y2, potentiator/agonist read-out; activation, % at 3.6 µM; 220,000 tested, 0.45% active; AID 1359; in the data active means activation above about 27%;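 further: cells stimulated with NPY near EC25 plus isoproterenol at EC100; 0% = vehicle plus submaximal agonist and 100% = vehicle plus saturating agonist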
# NPY-Y1 antag ct: antagonizes human NPY-Y1, counter-screen to NPY-Y2 antagonists. inhibition, % at 3.6 µM. 710 tested, 19% active. cell-based NPY-Y1 antagonism counterscreen. shares compounds with NPY-Y2 antag; in the data active means inhibition above about 20%;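 further: cells challenged with NPY then isoproterenol with cAMP sensed through a CNG channel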
# NPY-Y2 ant conf: human NPY-Y2 antagonism, confirmation; inhibition, % at 2.8 µM; 710 tested, 32% active; shares compounds with NPY-Y2 antag; HEK293 NPY-Y2 CNG channel, membrane potential fluorescence;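 active means mean inhibition of triplicate wells above the hit cutoff set in the primary screen, cut at about 17% in these data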;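 further: 0% = DMSO with NPY challenge and 100% = BIIE0246 high control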
# * marks the source's active call; other numbers are inactive results; nt = no result shown; + = active, no number; ! = not active in a repeat. In the library only some 1.8% were active in any assay of this set; here they are far more common.
SMILES,NPY-Y1 antag,NPY-Y2 antag,NPY-Y1 PAM-ag,NPY-Y2 PAM-ag,NPY-Y1 antag ct,NPY-Y2 ant conf
CCOc1ccc(OCCn2nnc3ccccc3c2=O)cc1,6,nt,-15,-14,nt,nt
Clc1ccc(/C=C/c2ncc3ccccn23)cc1,-1,nt,-1,-2,nt,nt
Cc1c(NC(=O)c2ccc(COc3ccc4ccccc4c3)o2)c(=O)n(-c2ccccc2)n1C,8,18*,-11,-4,15,9
CNC(=S)N/N=C/c1ccccc1Cl,4,19*,-16,-2,2,1
CC(C)CC(c1nnnn1Cc1ccco1)N1CCN(C2CCCC2)CC1 (configuration not stated),10,19*,-27,-21,7,4
CC1CCCN(C(=O)CSc2nnc(-c3c[nH]c4ccccc34)o2)C1 (configuration not stated),8,23*,-6,-15,6,6
O=C(NCC1CCCO1)c1cc(-c2ccco2)nc2ccccc12 (configuration not stated),9,-2,6,1,nt,nt
COc1ccc(C(=O)NC(=S)Nc2ccc(NC(=O)c3ccco3)cc2)cc1[N+](=O)[O-],2,19*,8,10,52*,88*
COc1ccc(OCCNc2cc(N3CCCCC3)ccc2[N+](=O)[O-])cc1,7,18*,-12,-7,4,7
COc1cccc(-c2nc(=S)c3c(n2Cc2ccco2)CCCC3)c1,0,7,-12,-8,nt,nt
Cc1ccc(C)c(NC(=O)CN(C)S(=O)(=O)c2cccc3cccnc23)c1,nt,nt,0,10,nt,nt
CCN(CC)C(C(=O)Nc1ccc(C(C)C)cc1)c1ccc2c(c1)OCO2 (configuration not stated),16,18*,-6,-14,7,14
O=C(CN1CCN(c2ccc(F)cc2)CC1)c1ccc2c(c1)OCO2,2,4,6,-3,nt,nt
Cc1ccccc1OCC(O)Cn1c(=N)n(CCN2CCOCC2)c2ccccc21 (configuration not stated),30*!,28*,-16,-2,10,7
CC(=O)c1cccc(NC(=O)COC(=O)C2=COCCO2)c1,0,nt,2,1,nt,nt
CC1CCCCC1NC(=O)COC(=O)CNC(=O)c1cccc(F)c1 (configuration not stated),-2,nt,14,-7,nt,nt
FC(F)(F)c1nc(-c2cccnc2)ncc1-c1nnnn1-c1ccccc1,1,5,-23,-6,nt,nt
COc1ccccc1OCCCCN1CCN(C(c2ccccc2)c2ccccc2)CC1,5,20*,-34,-28,14,25*
CCN(C(=O)CC(C)C)c1nnc(Cn2nnc3ccccc32)s1,-5,nt,-5,-4,nt,nt
O=C(/C(=C\c1ccccc1)c1nc2ccccc2[nH]1)c1ccc(Cl)cc1,-2,1,-22,11,nt,nt
CCN(CC)S(=O)(=O)c1ccc(/C=C/C(=O)Nc2ccc(Br)cc2F)cc1,18,17*,-27,11,29*,17*
CSc1ccc(Cl)c(C(=O)NCCOc2cc(C)ccc2C(C)C)c1,0,17*,-16,-36,6,7
CN(C)Cc1ccccc1Sc1cccc2ccccc12,18,22*,-62,-14,15,21*
c1ccc2c(N3CCCCC3)nc(N3CCCCC3)nc2c1,0,23*,-7,-16,5,1
CCn1c(C(C)NC(=O)c2cccs2)n[nH]c1=S (configuration not stated),1,22*,5,-2,1,0
SMILES,NPY-Y1 antag,NPY-Y2 antag,NPY-Y1 PAM-ag,NPY-Y2 PAM-ag,NPY-Y1 antag ct,NPY-Y2 ant conf
COc1ccc(-c2nc(NC(=O)c3n[nH]c(=O)c4ccccc34)sc2C)cc1,-2,0,14,3,nt,nt
CCNC(=S)NNc1nc(N2CCCCC2)nc(N2CCOCC2)n1,-5,nt,10,6,nt,nt
COc1ccc(-c2cc(C(=O)Nc3ccc(Cl)cc3Cl)c3ccccc3n2)cc1OC,6,124*,-29,-16,133*,+
COC(=O)c1sccc1NC(=O)COc1ccc(F)cc1Cl,11,nt,1,-32,nt,nt
CCOC(=O)c1ccccc1NC(=O)Cn1c(-c2nonc2N)nc2ccccc21,18,35*,-20,-24,23*,30*
CC(C)Nc1nc(Cl)nc(N(C#N)CN2C(=O)c3ccccc3S2(=O)=O)n1,nt,nt,9,-6,nt,nt
Cc1nc2ccc(F)cc2cc1C(=O)NCc1ccco1,8,-1,4,22,nt,nt
c1coc(CNc2nc(N3CCCCC3)nc3ccccc23)c1,19,26*,-23,-8,18,15
CCC(Oc1ccc2c(=O)c(-c3ccccc3OC)coc2c1)C(=O)OCc1ccccc1 (configuration not stated),2,37*,-17,-18,6,66*
COc1ccc(OCC(=O)Nc2cccc3cccnc23)cc1,12,48*,-10,-4,11,24*
O=S(=O)(c1ccc(F)cc1)N1CCN(Cc2ccccn2)CC1,-5,nt,22,7,nt,nt
CCCCc1cc(O)c(CCCC)c(O)c1,-6,21*,19,14,-1,-4
Clc1ccccc1-c1nc2ccccc2c2nc3ccccc3n12,0,18*,-9,-4,17,13
CCCOc1ccc(C2(C(=O)O)CCCC2)cc1,7,44*,1,-2,8,6
Cc1cc2c(ncn2Cc2ccccc2)c([N+](=O)[O-])c1C,1,3,-6,-4,nt,nt
COc1ccc(Nc2nc3ccccc3nc2NS(=O)(=O)c2cccs2)c(OC)c1,nt,nt,45,9,nt,nt
CC(C)(C)N(NC(=O)Nc1ccccc1)C(=O)c1ccccc1,-1,1,3,-7,nt,nt
CC1CCCN(C(=O)CSc2cnc3ccccc3n2)C1 (configuration not stated),1,8,-16,-13,nt,nt
COc1ccc(CCN(CC(=O)NC(C)(C)C)C(=O)Cn2nnc(-c3ccc(C)o3)n2)cc1OC,5,nt,7,2,nt,nt
O=C(COC(=O)/C=C/c1ccc(Cl)cc1)Nc1ccccc1-c1ccccc1,-2,22*,5,10,20,17*
COC(=O)c1ccc(COC(=O)c2ccc(N(C)C)cc2)cc1,8,20*,-46,-5,4,10
CCc1cccc(CC)c1NC(=O)Cn1c(-c2ccccc2Cl)nc2ccccc21,8,24*,-2,-4,13,11
Cc1cc(C)c(C)c(S(=O)(=O)Nc2ccccc2C(=O)NCCCN2CCOCC2)c1C,1,nt,-22,-5,nt,nt
Cc1cccc(-c2noc(CN(C(=O)C(c3ccccc3)c3ccccc3)C(C)C)n2)c1,18,17*,1,-14,8,4
CCOCCCNC(=O)CNC(=S)N(Cc1ccc(C)cc1)Cc1ccco1,7,nt,20,0,nt,nt
